Active and inactive are the calls of the source. The rule behind the calls is not given here.
Legend:
Influenza B virus = experiment: Antiviral activity against Influenza B virus infected in dog MDCK cells assessed as reduction of virus-induced cytopathogenicity at 250 uM; format: functional, organism-based
Method in brief: (§1)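 Confluent cell monolayers were infected with 100 CCID50 of virus while exposed to varying compound concentrations. Cytopathicity was scored once it was complete in untreated infected controls. EC50 was taken as the concentration that reduced virus-induced cytopathogenicity by 50%.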

L1210 = experiment: Cytostatic activity against mouse L1210 cells assessed as inhibition of cell proliferation after 48 hrs by Coulter counter analysis; format: functional, cell-based; settings: L1210, 48 h
Method in brief: (§2)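 Each well received (5–7.5) × 10^4 tumor cells plus compound. L1210 cells grew 48 h and CEM and HeLa cells grew 72 h, at 37 °C in humidified CO2. Cells were then counted electronically, and IC50 was taken as the concentration inhibiting proliferation by 50%.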

MDCK = experiment: Cytotoxicity against dog MDCK cells assessed as alteration of cell morphology up to 100 uM by microscopic analysis; format: cell-based, Canis lupus familiaris
Method in brief: (§3)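 Uninfected host-cell cultures were exposed to compound and examined by microscopy. Cytotoxicity was expressed as the minimum cytotoxic concentration (MCC) causing a microscopically detectable alteration of normal cell morphology.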

Human alphaherpesvirus 1 [1] = experiment: Antiviral activity against Herpes simplex virus 1 KOS infected in human HEL cells assessed as reduction of virus-induced cytopathogenicity at 250 uM; format: functional, organism-based
Method in brief: (§4)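 Confluent monolayers (HEL fibroblasts, Vero, or HeLa cells as listed) were infected with 100 CCID50 of virus in the presence of varying compound concentrations. Virus-induced cytopathicity or plaque formation was scored once cytopathicity was complete in untreated infected controls. EC50 was taken as the concentration reducing cytopathogenicity or plaque formation by 50%.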

Felid alphaherpesvirus 1 = experiment: Antiviral activity against Feline herpes virus infected in cat CRFK cells assessed as reduction of virus-induced cytopathogenicity at 250 uM; format: functional, organism-based
Human respirovirus 3 = experiment: Antiviral activity against Parainfluenza virus 3 infected in african green monkey Vero cells assessed as reduction of virus-induced cytopathogenicity at 250 uM; format: functional, organism-based; method in brief: as §4
Sindbis virus = experiment: Antiviral activity against Sindbis virus infected in african green monkey Vero cells assessed as reduction of virus-induced cytopathogenicity at 250 uM; format: functional, organism-based; method in brief: as §4
[2] = tested on: Human immunodeficiency virus 1; experiment: Antiviral activity against Human immunodeficiency virus 1 3B infected in human CEM cells assessed as reduction of virus-induced giant cell formation at 250 uM after 4 to 5 days; format: functional, organism-based; settings: CCRF-CEM
Method in brief: (§5)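 CEM cells at 3 × 10^5 cells/mL were infected with HIV at 100 CCID50 per mL in the presence of compound dilutions. They were held 4–5 days at 37 °C in humidified CO2. Syncytium (giant cell) formation was scored microscopically, and EC50 was taken as the concentration inhibiting giant cell formation by 50%.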

Human alphaherpesvirus 2 = experiment: Antiviral activity against Herpes simplex virus 2 G infected in human HEL cells assessed as reduction of virus-induced cytopathogenicity at 250 uM; format: functional, organism-based; settings: strain G; method in brief: as §4
[3] = Cytotoxicity against cat CRFK cells assessed as alteration of cell morphology up to 100 uM by microscopic analysis; format: cell-based, Felis catus; method in brief: as §3
[4] = tested on: Human immunodeficiency virus 2; experiment: Antiviral activity against Human immunodeficiency virus 2 ROD infected in human CEM cells assessed as reduction of virus-induced giant cell formation at 250 uM after 4 to 5 days; format: functional, organism-based; settings: CCRF-CEM; method in brief: as §5
Influenza A virus [5] = experiment: Antiviral activity against Influenza A virus H3N2 infected in dog MDCK cells assessed as reduction of virus-induced cytopathogenicity at 250 uM; format: functional, organism-based; method in brief: as §1
Feline coronavirus = experiment: Antiviral activity against Feline coronavirus infected in cat CRFK cells assessed as reduction of virus-induced cytopathogenicity at 250 uM; format: functional, organism-based
HeLa [6] = experiment: Cytotoxicity against human HeLa cells assessed as alteration of cell morphology up to 100 uM by microscopic analysis; format: cell-based; method in brief: as §3
[7] = tested on: Vesicular stomatitis virus; experiment: Antiviral activity against Vesicular stomatitis virus infected in human HeLa cells assessed as reduction of virus-induced cytopathogenicity at 250 uM; format: functional, organism-based; method in brief: as §1
[8] = tested on: Mammalian orthoreovirus 1; experiment: Antiviral activity against Reovirus 1 infected in african green monkey Vero cells assessed as reduction of virus-induced cytopathogenicity at 250 uM; format: functional, organism-based; method in brief: as §4
Influenza A virus [9] = experiment: Antiviral activity against Influenza A virus H1N1 infected in dog MDCK cells assessed as reduction of virus-induced cytopathogenicity at 250 uM; format: functional, organism-based; method in brief: as §1
CCRF-CEM = experiment: Cytostatic activity against human CEM cells assessed as inhibition of cell proliferation after 72 hrs by Coulter counter analysis; format: functional, cell-based; method in brief: as §2
HEL = experiment: Cytotoxicity against human HEL cells assessed as alteration of cell morphology up to 100 uM by microscopic analysis; format: cell-based; method in brief: as §3
[10] = tested on: Vesicular stomatitis virus; experiment: Antiviral activity against Vesicular stomatitis virus infected in human HEL cells assessed as reduction of virus-induced cytopathogenicity at 250 uM; format: functional, organism-based; method in brief: as §1
Human alphaherpesvirus 1 [11] = experiment: Antiviral activity against thymidine kinase-deficient, ACV-resistant Herpes simplex virus 1 KOS infected in human HEL cells assessed as reduction of virus-induced cytopathogenicity at 250 uM; format: functional, organism-based; method in brief: as §1
Vero = experiment: Cytotoxicity against african green monkey Vero cells assessed as alteration of cell morphology up to 100 uM by microscopic analysis; format: cell-based; settings: chlorocebus sabaeus; method in brief: as §3
Punta Toro virus = experiment: Antiviral activity against Punta Toro virus infected in african green monkey Vero cells assessed as reduction of virus-induced cytopathogenicity at 250 uM; format: functional, organism-based; method in brief: as §4
Coxsackievirus B4 = experiment: Antiviral activity against Coxsackievirus B4 infected in african green monkey Vero cells assessed as reduction of virus-induced cytopathogenicity at 250 uM; format: functional, organism-based; method in brief: as §4
[12] = tested on: Respiratory syncytial virus; experiment: Antiviral activity against Respiratory syncytial virus long infected in human HeLa cells assessed as reduction of virus-induced cytopathogenicity at 250 uM; format: functional, organism-based; method in brief: as §4
HeLa [13] = experiment: Cytostatic activity against human HeLa cells assessed as inhibition of cell proliferation after 72 hrs by Coulter counter analysis; format: functional, cell-based; method in brief: as §2

Row | Compound | inhibition (Influenza B virus) | Activity (MDCK) | inhibition (Human alphaherpesvirus 1 [1]) | inhibition (Felid alphaherpesvirus 1) | inhibition (Human respirovirus 3) | inhibition (Sindbis virus) | inhibition [2] | inhibition (Human alphaherpesvirus 2) | Activity [3] | inhibition [4] | inhibition (Influenza A virus [5]) | inhibition (Feline coronavirus) | Activity (HeLa [6]) | inhibition [7] | inhibition [8] | inhibition (Influenza A virus [9]) | Activity (HEL) | inhibition [10] | inhibition (Human alphaherpesvirus 1 [11]) | Activity (Vero) | other results
1 | CCOP(=O)(OCC)[C@H]1C[C@H](C(=O)Nc2ccc(Br)cc2)ON1C (mixture of isomers) | inactive | Non-toxic | inactive | inactive | inactive | inactive | inactive | inactive | Non-toxic | inactive | inactive | inactive | Non-toxic | inactive | inactive | inactive | Non-toxic | inactive | inactive | Non-toxic | IC50 (L1210): 177 µM; IC50 (CCRF-CEM): 227 µM; inhibition (Punta Toro virus): inactive; inhibition (Coxsackievirus B4): inactive; inhibition [12]: inactive; IC50 (HeLa [13]): ≥ 250 µM
2 | CCOP(=O)(OCC)[C@@H]1C[C@H](C(=O)Nc2ccc(Cl)cc2)ON1C (mixture of isomers) | inactive | Non-toxic | inactive | inactive | inactive | inactive | inactive | inactive | Non-toxic | inactive | inactive | inactive | Non-toxic | inactive | inactive | inactive | Non-toxic | inactive | inactive | Non-toxic | IC50 (L1210): 170 µM; IC50 (CCRF-CEM): ≥ 250 µM; inhibition (Punta Toro virus): inactive; inhibition (Coxsackievirus B4): inactive; inhibition [12]: inactive; IC50 (HeLa [13]): > 250 µM
3 | CCOP(=O)(OCC)[C@H]1C[C@H](C(=O)Nc2ccccc2[N+](=O)[O-])ON1C (mixture of isomers) | inactive | Non-toxic | inactive | inactive | inactive | inactive | inactive | inactive | Non-toxic | inactive | inactive | inactive | Non-toxic | inactive | inactive | inactive | Non-toxic | inactive | inactive | Non-toxic | IC50 (L1210): 168 µM; IC50 (CCRF-CEM): ≥ 250 µM; inhibition (Punta Toro virus): inactive; inhibition (Coxsackievirus B4): inactive; inhibition [12]: inactive; IC50 (HeLa [13]): > 250 µM
4 | CCOP(=O)(OCC)[C@H]1C[C@H](C(=O)Nc2ccc(C(C)=O)cc2)ON1C (mixture of isomers) | inactive | Non-toxic | inactive | inactive | inactive | inactive | inactive | inactive | Non-toxic | inactive | inactive | inactive | Non-toxic | inactive | inactive | inactive | Non-toxic | inactive | inactive | Non-toxic | IC50 (L1210): > 250 µM; IC50 (CCRF-CEM): > 250 µM; inhibition (Punta Toro virus): inactive; inhibition (Coxsackievirus B4): inactive; inhibition [12]: inactive; IC50 (HeLa [13]): > 250 µM
5 | CCOP(=O)(OCC)[C@H]1C[C@H](C(=O)Nc2ccc(F)cc2)ON1C (racemic) | inactive | Non-toxic | inactive | inactive | inactive | inactive | inactive | inactive | Non-toxic | inactive | inactive | inactive | Non-toxic | inactive | inactive | inactive | Non-toxic | inactive | inactive | Non-toxic | inhibition (Punta Toro virus): inactive; inhibition (Coxsackievirus B4): inactive; inhibition [12]: inactive
6 | CCOP(=O)(OCC)[C@@H]1C[C@H](C(=O)Nc2ccc([N+](=O)[O-])cc2)ON1C (racemic) | inactive | Non-toxic | inactive | inactive | inactive | inactive | inactive | inactive | Non-toxic | inactive | inactive | inactive | Non-toxic | inactive | inactive | inactive | Non-toxic | inactive | inactive | Non-toxic | inhibition (Punta Toro virus): inactive; inhibition (Coxsackievirus B4): inactive; inhibition [12]: inactive
7 | CCOP(=O)(OCC)[C@H]1C[C@H](C(=O)Nc2ccc(C)cc2)ON1C (relative stereo) | inactive | Non-toxic | inactive | inactive | inactive | inactive | inactive | inactive | Non-toxic | inactive | inactive | inactive | Non-toxic | inactive | inactive | inactive | Non-toxic | inactive | inactive | Non-toxic | inhibition (Punta Toro virus): inactive; inhibition (Coxsackievirus B4): inactive; inhibition [12]: inactive
